# PGC1a acetyl inh: modulators of PGC1a acetylation; inhibition, % at 15.6 µM; actives 0.17% (n = 350,000); U2OS PGC1a acetylation, AlphaScreen anti-acetyl-lysine; with virally co-expressed GCN5 acetyltransferase; AID 651687;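 active = every replicate shows inhibition of at least 40%; inconclusive = mean inhibition at least 40% but some replicate below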;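 note: 0% = neutral control wells and 100% = positive control wells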
# PAX8 reporter: lowers PAX8-driven luciferase in RMG-I cells | inhibition, % at 12.6 µM | actives 1.2% (n = 360,000) | RMG-I TPO-luciferase reporter, SteadyGlo, 24 h | AID 652154;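 active = mean replicate inhibition at least 60% with every replicate also reaching 60%; inconclusive = only one of the two criteria is met; inactive = mean below 60% and not all replicates reaching 60%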;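 note: luciferase light reporting Pax8 driven TPO promoter activity; plate controls were median of neutral control wells for no effect and mitoxantrone controls for full effect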
# EWS-Fli block: EWS/Fli transcriptional activity inhibition; actives 0.67% (n = 350,000); inhibition, % at 12.6 µM; A673 NR0B1-luciferase reporter, viability-normalised;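 active = mean inhibition of at least 50% after viability correction, with every replicate also passing that limit; inconclusive = mean reaches 50% but only one of two replicates passes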;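 note: firefly luciferase signal divided by Alamar Blue viability fluorescence both relative to DMSO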
# HIV Env fusion: HIV envelope-mediated fusion inhibition; HeLa-JRFL Env/CEM21 cell fusion, luciferase; inhibition, % at 12.3 µM; actives 1.1% (n = 360,000); AID 651610;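 active = mean replicate inhibition score of at least 50 and every replicate individually at or above 50; inconclusive = only one of the two criteria met; inactive = mean below 50 and not all replicates reaching 50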;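 note: 0% = plate neutral controls and 100% = maraviroc near 300 nM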
# FN deposit inh: fibronectin deposition inhibition. AH1F fibroblasts, Alexa488-fibronectin deposition fluorescence, overnight. inhibition, % at 12.6 µM. actives 0.086% (n = 350,000). AID 743247;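 active = mean inhibition across replicates of 30% or more, regardless of how many single replicates reach that level; inconclusive = mean under 30% yet at least half of replicates reach 30%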;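 note: positive control wells lacked labelled fibronectin entirely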
#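 test system = AH1F fibroblasts assembling fluorescent fibronectin matrix | quantity = 10000 AH1F cells per well | buffer or medium = DMEM plus 2% serum, read in PBS | doses = single dose, pinned | incubation = 1 h cell attachment, overnight exposure to compound and label | detection = fluorescence at 485 nm excitation, 525 nm emission | read-out basis = inhibition from reduced deposited-fibronectin fluorescence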
# F508del corr: CFTR F508del correction in bronchial cells | CFBE cells, YFP halide quenching; stimulated with forskolin plus potentiator P3; % fluorescence drop versus neutral controls | activity (quench increase), % at 7.58 µM | actives 0.36% (n = 350,000);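 active = mean added fluorescence quench of at least 8% versus neutral control, with both replicates also reaching 8%; inconclusive = only one of the mean or replicate conditions met; inactive = mean below 8% and not both replicates reaching 8%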;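 note: cells transiently co-express mutant CFTR-F508del with the halide-sensitive YFP; corrector assay measuring rescue of mutant channel to the surface after 24 h compound exposure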
# * = called active by the depositor; ? = inconclusive; . = no result given; [ ] = remark or other dose. Compounds with a hit are over-represented: about 2.3% of the library has one in this group of screens.
SMILES,PGC1a acetyl inh,PAX8 reporter,EWS-Fli block,HIV Env fusion,FN deposit inh,F508del corr
Cc1cc(C(=O)Nc2ccc3c(c2)C(=O)N(C)[C@@H]2CC[C@H](CC(=O)NCc4ccc(-c5ccccc5)cc4)O[C@@H]2CO3)no1,.,80*,?,-199[16.7 µM],-25,.
CN1CCN(C(=O)C[C@@H]2CC[C@H]3[C@@H](COC[C@H](O)CN3CC3CCCC3)O2)CC1,-6,5,.,.,-6,3
COc1ccc(Cn2nnnc2C(c2cc3cccc(C)c3[nH]c2=O)N2CCOCC2)cc1 (stereo not drawn),1,.,.,86*,-10,.
Cc1cccc(N=C2NN=C(c3c(C)[nH]c4ccccc34)CS2)c1,-5,74*,15,5,7,.
Cc1ccc(S(=O)(=O)N(C)C[C@@H]2Oc3ccc(NC(=O)Nc4ccc(F)cc4)cc3CC(=O)N([C@H](C)CO)C[C@@H]2C)cc1,11,46,63*,37[16.7 µM],.,0
COc1ccc2c3c(n(C)c2c1)[C@H](CO)N(C(=O)Nc1c(C)noc1C)CC31CCN(CC2CC2)CC1,-11,.,-2,.,.,-1
COC(=O)C1(C)CCCC2(C)C3CCC(C(C)C)C(CO)C3C(CO)CC12 (stereo not drawn),-3,3,6,5,0,8.0*
Cc1nnc(SC(=O)N2c3ccccc3Sc3ccccc32)s1,34,.,.,69*,11,.
COc1ccc(C(=O)N(C)Cc2cnn(Cc3ccccc3)c2)cc1S(=O)(=O)N1CCOCC1,-7,39,62*,.,12,3
Cc1noc(C)c1NC(=O)N[C@@H]1CC[C@@H](CCNC(=O)C2CCC2)O[C@H]1CO,-3,3,2,8[16.7 µM],.,0
CS(=O)(=O)Nc1ccc2c(c1)[C@H]1C[C@@H](CC(=O)NCC(F)(F)F)O[C@@H](CO)[C@H]1O2,10,0,3,-9[16.7 µM],-3,2
CCNC(=O)C[C@@H]1CC[C@H](NS(=O)(=O)c2ccc(C)cc2)[C@@H](CO)O1,-5,-25,4,-29[16.7 µM],.,2
C[C@@H]1CCCCO[C@H](CN(C)C(=O)Nc2ccc(C(F)(F)F)cc2)[C@H](C)CN([C@@H](C)CO)C(=O)c2cc(NS(=O)(=O)c3cccs3)ccc2O1,-3,32,11,-17[16.7 µM],.,2
COc1ccc(-c2cccc(-c3cc(=O)oc4cc(OC)cc(OC)c34)c2)cc1,-21,58,53*,-29,.,3
Cc1ccc(S(=O)(=O)Nc2ccc3c(c2)CC(=O)N([C@H](C)CO)C[C@H](C)[C@H](CN(C)S(=O)(=O)c2ccccc2)O3)cc1,-2,8,4,80*[16.7 µM],3,0
Cc1nc2c(OCc3ccc(C(F)(F)F)cc3)cccn2c1N(C)C(=O)CCC1CCCC1,-5,23,15,61*,-10,0
O=C(CSc1nc2ccccc2c(=O)n1Cc1ccc(Cl)cc1)NCc1cccs1,6,2,30,70*,.,-2
COc1cccc(-c2ccc3c(c2)[C@H]2[C@H](CCN2S(=O)(=O)c2ccccc2C)[C@H](CO)N3C)c1,-38,25,5,.,6,1
COCCCNC(=S)N1CCN(c2nc(-c3ccc(F)cc3)cs2)CC1,-3,-6,10,108*,-2,2
CO[C@H](CN(C)Cc1cc(F)ccc1F)[C@@H](C)CN(C(=O)Nc1ccc(F)cc1)[C@@H](C)CO,2,.,3,.,-8,3
Cc1ccc(S(=O)(=O)Nc2ccc3c(c2)C(=O)N([C@H](C)CO)C[C@H](C)[C@H](CN(C)S(=O)(=O)c2ccc(F)cc2)OCCCC[C@H](C)O3)cc1,-8,68*,16,-81[16.7 µM],.,3
O=C(Nc1ccc(Cl)cc1)c1ccc(S(=O)(=O)N2CCOCC2)cc1,.,-6,0,2,4,1
CN(C)C(=O)C[C@H]1CC[C@H](NC(=O)C2CCOCC2)[C@@H](CO)O1,-4,1,-2,11[16.7 µM],-1,1
O=C(Nc1cc(Sc2nc3ccccc3s2)cc([N+](=O)[O-])c1)c1ccccc1F,-17,.,.,-11,15*,.
COc1ccc(NC(=O)/C(Cl)=C(/Cl)S(=O)Cc2ccccc2)cn1 (stereo not drawn),71*,.,.,.,.,.
SMILES,PGC1a acetyl inh,PAX8 reporter,EWS-Fli block,HIV Env fusion,FN deposit inh,F508del corr
O=C(Cc1cccs1)N(Cc1ccco1)C1(C(=O)NC2CCCCC2)CCCCC1,-23,23,.,73*,-3,.
CCN1/C(=C/c2ccc3cc(C)ccc3[n+]2CC)Sc2cc(C)ccc21,.,89*,59*,46,-61,-2
CC(C)c1ccccc1NC(=O)Nc1nc(C(N)Cc2ccc(C(F)(F)F)cc2)cs1 (stereo not drawn),-3,21,-5,-13,-6,1
C[C@@H]1CCCCO[C@H](CN(C)S(=O)(=O)c2ccccc2)[C@H](C)CN([C@@H](C)CO)C(=O)c2cc(NS(=O)(=O)c3ccc(F)cc3)ccc2O1,-6,33,1,-76[16.7 µM],0,1
O=C(Nc1cccc(-c2ccc(N3CCCCC3)nn2)c1)C(F)(F)F,4,95*,.,68*,8,-3
C[C@@]12C(=O)Nc3ccc(Cl)cc3C(=O)N1[C@H]1c3cc(Br)ccc3OC[C@@H]1[C@@H]2c1ccccc1,18,2,-6,45,-1,-1
CCCC(=O)Nc1ccc2c(c1)OC[C@H](C)N(CC1CCCC1)C[C@H](C)[C@@H](OC)CN(C)C2=O,10,-6,-3,34[16.7 µM],-14,-1
O=C(c1ccncc1)N1CC2(C1)[C@H](c1ccccc1)[C@@H](CO)N2CC1CCOCC1,5,-1,-4,.,-5,2
Cc1cc(C(=O)Nc2ccc3c(c2)C(=O)N(C)[C@@H]2CC[C@H](CC(=O)NCc4ccc(-c5ccccc5)cc4)O[C@H]2CO3)no1,.,80*,57*,-188[16.7 µM],.,.
O=C(C[C@H]1CC[C@H](NC(=O)c2cccc(F)c2)[C@@H](CO)O1)NCc1ccc(Oc2ccccc2)cc1,1,26,18,14[16.7 µM],.,-2
C=CCNC(=O)[C@H]1[C@@H]2C(=O)O[C@@H](c3ccccc3)[C@@H](c3ccccc3)N2[C@@H](c2ccccc2OCCO)[C@]12C(=O)Nc1ccc(C#CCC(C(=O)OC)C(=O)OC)cc12,29,.,54*,-21[16.7 µM],.,2
C=CCn1c(C)cc(C2=NNC(=Nc3ccc(C)cc3)SC2)c1C,-5,15,-5,8,.,.
CCN(Cc1ccccc1)C(c1cccs1)c1nnnn1C1CCCCC1 (stereo not drawn),-1,.,.,96*,-7,.
Cc1noc(C)c1NC(=O)NCC[C@H]1CC[C@@H](NC(=O)Nc2cccc(F)c2)[C@H](CO)O1,7,-12,4,10[16.7 µM],-12,-2
O=C(C[C@@H]1C=C[C@H](NS(=O)(=O)c2ccccc2)[C@@H](CO)O1)N1CCC(Cc2ccccc2)CC1,-13,10,-5,.,.,5
COCC#Cc1cnc2c(c1)C(=O)N([C@@H](C)CO)C[C@@H](C)[C@@H](CN(C)S(=O)(=O)c1cn(C)cn1)O2,6,.,-7,-16[16.7 µM],-3,3
O=S1(=O)CCOC[C@H](Cc2ccccc2)N1Cc1cccc(C(F)(F)F)c1,-43,1,5,38,0,-2
Cc1ccc(C2Oc3ccccc3C3=C2C(c2cccs2)n2ncnc2N3)cc1 (stereo not drawn),3,.,.,102*,-11,.

# Screening results as filed in PubChem BioAssay.
